The sample as a whole holds a higher share of hits than the screen did.
L major viab: inhibitors of Leishmania major promastigote growth; Leishmania major promastigotes, resazurin fluorescence viability; inhibition, % at 10 µM; 200,000 compounds, 9% hits; AID 1063; in the data active means inhibition above about 50%;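 further: promastigotes grown with compound for 44 hours at 28 °C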
Dynein cargo inh: dynein cargo transport inhibition. 3617.4 mouse cells, GR-EGFP nuclear translocation imaging; test concentration mostly 20 µM; stimulated with dexamethasone, 1 µM; hits give low values. 220,000 compounds, 0.47% hits. z-score, hits read low;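 active means plate z-score of nuclear minus cytoplasmic receptor signal below a set negative limit, without overly bright fluorescence or cell loss, cut at about -3.5 in these data, passing the limit was not always enough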;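 further: z-score of nuclear minus cytoplasmic ring GR-EGFP intensity difference per well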
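Also added – dexamethasone, 1.0 µM final · Buffer or medium – tet-free, stripped-serum medium · Schedule – induction 48 h, compound 1 h, agonist 30 min · Detection – formaldehyde fixation, Hoechst nuclear stain, 10x automated fluorescence imaging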
T cruzi inh: blocks replication of Trypanosoma cruzi. 300,000 compounds, 1.4% hits. AID 1885. inhibition, % (test concentration not listed). T. cruzi beta-gal in NIH3T3, luminescence, 90 h;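 active means mean inhibition across valid replicates above about 55%, limit read from the data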;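 further: signal also drops with host cell toxicity which is not excluded here; 0% = plate median of DMSO wells and 100% = zero luminescence signal; higher percent means less beta-gal luminescence so fewer parasites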
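Assay system: NIH/3T3 host cells with β-galactosidase reporter T. cruzi; input: 5,000 host fibroblasts per well; compound: single 50 nL compound addition per well in DMSO; timing: ≥90 h infection period, 3 h prior cell attachment; measured by: GalScreen β-gal luminescence, detergent lysis, 60 min; evaluation: percent inhibition of parasite-derived β-gal signal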
CHOP UPR activ: apoptotic UPR (CHOP) activation; activation, % at 10 µM; 330,000 compounds, 0.34% hits; CHO-CHOP luciferase reporter, luminescence; percent of tunicamycin response over DMSO baseline; AID 449763;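 active means at 10 µM dose, activation of 40% or more, normalized to positive control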;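 further: 100% = tunicamycin at 10 µg/mL and 0% = DMSO alone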
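System: CHO CHOP reporter cells. Amount: 500 cells per well. Buffer or medium: F12 medium, 10% FBS. Compound dosing: one dose, 10 µM in 0.5% DMSO. Incubation: 6 h compound exposure at 37 °C after overnight seeding. Technique: Steady-Glo luciferase luminescence. Benchmarks: tunicamycin and DMSO controls.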
CHOP inh: CHOP inhibition in unfolded protein response; CHO-K1 CHOP-promoter luciferase, tunicamycin-induced, 15-18 h; 220,000 compounds, 3.8% hits; AID 2732; inhibition, % at 10 µM;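 active means compounds that reduced the stress-induced luciferase reporter signal by more than about 70% of percent inhibition, limit read from the data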;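 further: 0% = tunicamycin plus vehicle and 100% = wells without tunicamycin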
XBP1 UPR activ: activators of adaptive arm of unfolded protein response (XBP1). CHO-XBP1 luciferase reporter, IRE1-XBP1 UPR activation, luminescence; percent of tunicamycin response, DMSO as zero. activation, % at 20 µM. 330,000 compounds, 0.33% hits. AID 463104;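 active means versus positive control, 20 µM dose yields 30% or more activation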;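 further: 100% = tunicamycin at 10 µg/mL and 0% = DMSO only wells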
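Material: IRE1-XBP1 luciferase reporter CHO line / Quantity: one thousand reporter cells per well / Buffer or medium: F12 with 10% serum / Compound: 20 µM single concentration, DMSO 1% / Times: 6 h treatment, 37 °C / Detection: Steady-Glo luciferase glow luminescence, 10 min after reagent addition / Benchmarks: tunicamycin high, DMSO low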
* marks the source's active call; other numbers are inactive results.

Results for CC(C(=O)Nc1ccc(Cl)cc1Cl)N1C(=O)NC2(CCCCCCC2)C1=O (configuration not stated) ?
CHOP UPR activ: 0; XBP1 UPR activ: -3

What do the screens show for `FC(F)(F)c1cccc(NC(=S)NCc2ccc(Cl)cc2)c1`?
L major viab: 1; Dynein cargo inh: 0.75; T cruzi inh: 46; CHOP UPR activ: -1; CHOP inh: 95*; XBP1 UPR activ: -1

Results for CCN(c1ccccc1)S(=O)(=O)c1ccc(C(=O)Oc2ccc(C(C)=O)cc2)cc1 ?
L major viab: 50*; Dynein cargo inh: -0.79; T cruzi inh: 3; CHOP UPR activ: 2; CHOP inh: 24; XBP1 UPR activ: 0

What do the screens show for `CC1CN(C(=O)Nc2ccc3snnc3c2)c2ccccc21` (configuration not stated)?
L major viab: 51*; Dynein cargo inh: -0.098; T cruzi inh: 3; CHOP UPR activ: 4; CHOP inh: 44; XBP1 UPR activ: 4

What do the screens show for `O=C(CSc1nnc(-c2cccnc2)o1)Nc1cccc(Cl)c1`?
T cruzi inh: -7; CHOP UPR activ: -1; XBP1 UPR activ: 1

Results for CCNC(=S)Nc1ccc(Cl)c(C(F)(F)F)c1 ?
L major viab: 76*; Dynein cargo inh: 0.46; T cruzi inh: 6; CHOP UPR activ: -2; CHOP inh: 61; XBP1 UPR activ: -2

Results for O=C(O)[C@H](Cc1ccccc1)NC(=O)N1CCOCC1 ?
L major viab: 70*; Dynein cargo inh: 0.68; T cruzi inh: 0; CHOP UPR activ: 8; CHOP inh: 65; XBP1 UPR activ: -4

Results for O=C(CCCCN1CCCCC1)c1ccccc1 ?
T cruzi inh: -18; CHOP UPR activ: 2; XBP1 UPR activ: 1

What do the screens show for `Cc1ccc(NC(=O)Nc2cc(C(F)(F)F)c[nH]c2=O)cc1`?
T cruzi inh: 5; CHOP UPR activ: 1; XBP1 UPR activ: 2

What do the screens show for `O=[N+]([O-])c1ccc(/C=N/NS(=O)(=O)c2ccc(Cl)cc2)o1`?
L major viab: 53*; Dynein cargo inh: -2.1; CHOP inh: -18

Results for Cc1ccc(C)c(OCCC(=O)N2CCN(S(=O)(=O)c3ccc([N+](=O)[O-])cc3)CC2)c1 ?
CHOP UPR activ: 2; XBP1 UPR activ: -1

Results for COc1cccc(C(=O)N2CCN(C3CCC(c4ccccc4)CC3)CC2)c1 (configuration not stated) ?
L major viab: 89*; Dynein cargo inh: -0.72; T cruzi inh: 28; CHOP inh: 45

Results for CNC(=S)/N=C(/Nc1ccccc1)c1ccccc1 ?
L major viab: 0; Dynein cargo inh: 0.016; T cruzi inh: -19; CHOP UPR activ: 1; CHOP inh: -8; XBP1 UPR activ: -3

Results for CCOP(=O)(OCC)c1ccc2c(c1)C(=O)c1ccccc1CC2 ?
CHOP UPR activ: 11; XBP1 UPR activ: 2

How did CN(c1ccccc1)c1ccc(/C=C(\CCC(=O)O)c2nc3ccccc3s2)cc1[N+](=O)[O-] do in these assays?
L major viab: 44; Dynein cargo inh: 1; T cruzi inh: -14; CHOP UPR activ: -2; CHOP inh: 100*; XBP1 UPR activ: -1

What do the screens show for `O=C(CN(C(=O)c1csnn1)c1ccc2c(c1)OCCO2)NCc1ccccc1`?
T cruzi inh: -4; CHOP UPR activ: 4; XBP1 UPR activ: 2

How did CCn1cc([N+](=O)[O-])c(C(=O)Nc2nc3ccc(OC)cc3s2)n1 do in these assays?
L major viab: 36; Dynein cargo inh: -1.4; T cruzi inh: -11; CHOP UPR activ: -1; CHOP inh: 4; XBP1 UPR activ: -1

What do the screens show for `CCOC(=O)C1CCN(Cc2cccc(OC)c2)CC1`?
L major viab: 90*; Dynein cargo inh: -0.38; T cruzi inh: -12; CHOP UPR activ: -1; CHOP inh: 9; XBP1 UPR activ: -1

What do the screens show for `COc1ccc(/C=C2/CCc3ccccc3C2=O)cc1CN1CCOCC1`?
L major viab: 82*; Dynein cargo inh: 1.8; T cruzi inh: 57*; CHOP UPR activ: 3; CHOP inh: -67; XBP1 UPR activ: -1

Results for COc1ccc(/C=C/C(=O)c2nc3ccccc3n2CC(=O)c2ccc(OC)cc2)cc1 ?
L major viab: 75*; Dynein cargo inh: -0.81; T cruzi inh: 3; CHOP UPR activ: 2; CHOP inh: 41; XBP1 UPR activ: -3

How did C=CCOCCN(C)C1=NS(=O)(=O)c2cc([N+](=O)[O-])ccc21 do in these assays?
L major viab: 100*; Dynein cargo inh: 0.78; T cruzi inh: 51; CHOP UPR activ: 0; CHOP inh: -8; XBP1 UPR activ: -2

What do the screens show for `Cc1ccc(/C=N\NC(=O)c2ccc(Cn3cc(Br)c([N+](=O)[O-])n3)o2)o1`?
L major viab: 1; Dynein cargo inh: -1.1; T cruzi inh: 74*; CHOP UPR activ: -1; CHOP inh: -25; XBP1 UPR activ: -2

Results for CCOc1cc(/C=N/NC(=O)c2cc(-c3cccnc3)nc3ccccc23)ccc1O ?
L major viab: 0; Dynein cargo inh: -1.2; T cruzi inh: -10; CHOP UPR activ: 0; CHOP inh: 13; XBP1 UPR activ: -1

How did COc1ccccc1CN(C)C(=O)COC(=O)c1cc(C)oc1C do in these assays?
CHOP UPR activ: 2; XBP1 UPR activ: 1

How did COc1ccc(OCCCC(=O)OCC(=O)Nc2ccc(Cl)cn2)cc1 do in these assays?
T cruzi inh: -2; CHOP UPR activ: 1; XBP1 UPR activ: -4

How did CC(C)NS(=O)(=O)c1ccc(NC(=O)C(C)OC(=O)CCC2CCCC2)cc1 (configuration not stated) do in these assays?
CHOP UPR activ: 1; XBP1 UPR activ: -5

How did CCN(CC)CCNC(=O)c1cc(Nc2ccc(OC)c(OC)c2)nc2ccccc12 do in these assays?
T cruzi inh: -9; CHOP UPR activ: 0; XBP1 UPR activ: -2

What do the screens show for `CN(Cc1nc(-c2ccc(C(F)(F)F)cc2)no1)C1CCOCC1`?
L major viab: -1; Dynein cargo inh: -0.71; T cruzi inh: 10; CHOP UPR activ: 2; CHOP inh: 6; XBP1 UPR activ: 0

What do the screens show for `Cc1cccc(-n2c(C)c(C)c3c(N)ncnc32)c1`?
T cruzi inh: 4; CHOP UPR activ: 0; XBP1 UPR activ: -3

Results for O=C(NC1CCCCC1)C(c1ccc(F)cc1)N(CCc1ccccc1)C(=O)CN1C(=O)c2ccccc2S1(=O)=O (configuration not stated) ?
L major viab: 50*; Dynein cargo inh: -0.018; T cruzi inh: -3; CHOP inh: 53

Screens deposited in PubChem by several laboratories.
